ChEMBL document CHEMBL3621164, “Discovery of Triazole CYP11B2 Inhibitors with in Vivo Activity in Rhesus Monkeys” (ACS Med Chem Lett, 2015)
Activity calls are given as the source filed them. No cut-off for these calls is given here.

Assays:
Rhesus monkey [1] = experiment: Decrease in aldosterone level in rhesus monkey plasma at 0.3 mg/kg, iv by LC/MS method; format: functional; details: Macaca mulatta
How it was run: (§1)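 Plasma aldosterone and 11-deoxycortisol quantified by LC–MS at time points up to 180 min postdose; AUCs over that period calculated and compared with baseline.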

[2] = target: T1, Cytochrome P450 11B2, mitochondrial (Homo sapiens, UniProt P19099); experiment: Inhibition of human CYP11B2 expressed in V79 cells assessed as aldosterone level after 3 hrs by HTRF assay in presence of 125 nM 11-deoxycorticosterone; format: cell-based
T1 sequence (P19099 whole entry): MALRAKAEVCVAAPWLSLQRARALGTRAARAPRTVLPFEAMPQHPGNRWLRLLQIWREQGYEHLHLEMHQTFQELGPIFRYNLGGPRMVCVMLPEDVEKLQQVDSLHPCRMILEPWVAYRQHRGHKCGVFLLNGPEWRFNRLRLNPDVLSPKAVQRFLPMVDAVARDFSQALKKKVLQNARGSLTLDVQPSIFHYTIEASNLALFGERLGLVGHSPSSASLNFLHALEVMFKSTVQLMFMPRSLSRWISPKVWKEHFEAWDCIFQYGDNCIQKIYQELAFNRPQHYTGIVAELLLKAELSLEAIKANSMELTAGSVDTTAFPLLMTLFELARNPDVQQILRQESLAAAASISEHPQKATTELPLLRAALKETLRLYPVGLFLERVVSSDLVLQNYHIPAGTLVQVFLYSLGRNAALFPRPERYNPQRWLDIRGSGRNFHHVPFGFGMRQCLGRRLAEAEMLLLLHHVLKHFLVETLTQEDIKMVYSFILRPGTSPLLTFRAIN

[3] = target: T2, Cytochrome P450 11B1, mitochondrial (Homo sapiens, UniProt P15538); experiment: Inhibition of human CYP11B1 expressed in V79 cells assessed as cortisol level after 3 hrs by HTRF assay in presence of 250 nM 11-deoxycortisol; format: cell-based
T2 sequence (P15538 whole entry): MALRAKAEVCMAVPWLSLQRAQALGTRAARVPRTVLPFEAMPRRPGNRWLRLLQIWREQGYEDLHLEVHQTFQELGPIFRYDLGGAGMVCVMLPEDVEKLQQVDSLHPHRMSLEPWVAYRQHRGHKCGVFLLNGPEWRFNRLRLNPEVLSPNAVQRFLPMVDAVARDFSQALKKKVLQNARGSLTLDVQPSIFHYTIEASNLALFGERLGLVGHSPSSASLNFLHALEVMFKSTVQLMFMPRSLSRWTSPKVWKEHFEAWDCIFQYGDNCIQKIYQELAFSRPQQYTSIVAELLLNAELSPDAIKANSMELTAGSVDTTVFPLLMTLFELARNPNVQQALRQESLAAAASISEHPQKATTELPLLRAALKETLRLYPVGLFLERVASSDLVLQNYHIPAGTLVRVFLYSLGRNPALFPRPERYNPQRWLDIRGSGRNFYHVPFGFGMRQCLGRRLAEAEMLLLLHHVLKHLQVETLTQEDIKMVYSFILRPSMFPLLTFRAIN

Rhesus monkey [4] = experiment: Effect on 11-deoxycortisol level in rhesus monkey plasma upto 1 mg/kg, iv by LC/MS method; format: functional, organism-based; details: Macaca mulatta; how it was run: as §1
Plasma [5] = experiment: Free plasma concentration in rhesus monkey at 0.3 mg/kg, iv measured 90 mins post dose by LC/MS method; format: ADME, organism-based, Macaca mulatta; details: in vivo, 1.5 h
How it was run: (§2)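 Anesthetized rhesus monkeys dosed i.v.; plasma drug concentration measured 90 min postdose. Free (unbound) concentration calculated from total plasma level using the free fraction determined in rhesus plasma.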

[6] = Lipophilicity, log D of the compound by HPLC; format: physicochemical
How it was run: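 Lipophilicity determined experimentally by HPLC.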

[7] = Oral bioavailability in rhesus monkey at 2 mg/kg administered through gavage; format: ADME, organism-based, Macaca mulatta; details: in vivo
Rhesus monkey [8] = experiment: Decrease in aldosterone level in iv dosed rhesus monkey plasma by LC/MS method; format: functional, organism-based; details: Macaca mulatta; how it was run: as §1
Rhesus monkey [9] = experiment: Dose normalized AUC in rhesus monkey at 2 mg/kg administered through gavage; format: ADME, organism-based, Macaca mulatta; details: in vivo, po
[10] = Half life in Sprague-Dawley rat at 2 mg/kg, po administered through gavage by LC/MS/MS method; format: ADME, organism-based; details: in vivo
[11] = Intrinsic clearance in rhesus monkey liver microsomes by LC/MS method; format: ADME, Macaca mulatta
Plasma [12] = experiment: Plasma protein binding in rhesus monkey; format: ADME, cell-free, Macaca mulatta
[13] = Half life in rhesus monkey at 2 mg/kg administered through gavage; format: ADME, organism-based, Macaca mulatta; details: in vivo, po
[14] = Oral bioavailability in Sprague-Dawley rat at 2 mg/kg administered through gavage; format: ADME, organism-based; details: in vivo
Rhesus monkey [15] = experiment: Decrease in aldosterone level in rhesus monkey plasma at 0.1 mg/kg, iv by LC/MS method; format: functional; details: Macaca mulatta; how it was run: as §1
Plasma [16] = experiment: Fraction unbound in iv dosed rhesus monkey plasma measured 90 mins post dose by LC/MS method; format: ADME, organism-based, Macaca mulatta; details: in vivo, 1.5 h
Plasma [17] = experiment: Free plasma concentration in rhesus monkey at 1 mg/kg, iv measured 90 mins post dose by LC/MS method; format: ADME, organism-based, Macaca mulatta; details: in vivo, 1.5 h; how it was run: as §2
Plasma [18] = experiment: Free plasma concentration in rhesus monkey at 0.1 mg/kg, iv measured 90 mins post dose by LC/MS method; format: ADME, organism-based, Macaca mulatta; details: in vivo, 1.5 h; how it was run: as §2
Rattus norvegicus = experiment: Dose normalized AUC in Sprague-Dawley rat at 2 mg/kg, po administered through gavage; format: ADME, organism-based; details: in vivo
Homo sapiens = species: Homo sapiens; experiment: Selectivity index, ratio IC50 for human CYP11B1 to IC50 for human CYP11B2
How it was run: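 Ratio of human CYP11B1 IC50 to human CYP11B2 IC50; each IC50 calculated from n ≥ 2 determinations.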

Rhesus monkey [19] = experiment: Decrease in aldosterone level in rhesus monkey plasma at 1 mg/kg, iv by LC/MS method; format: functional; details: Macaca mulatta; how it was run: as §1
Aromatase = target: T3, Aromatase (Homo sapiens, UniProt P11511); experiment: Inhibition of human CYP19
T3 sequence (P11511 whole entry): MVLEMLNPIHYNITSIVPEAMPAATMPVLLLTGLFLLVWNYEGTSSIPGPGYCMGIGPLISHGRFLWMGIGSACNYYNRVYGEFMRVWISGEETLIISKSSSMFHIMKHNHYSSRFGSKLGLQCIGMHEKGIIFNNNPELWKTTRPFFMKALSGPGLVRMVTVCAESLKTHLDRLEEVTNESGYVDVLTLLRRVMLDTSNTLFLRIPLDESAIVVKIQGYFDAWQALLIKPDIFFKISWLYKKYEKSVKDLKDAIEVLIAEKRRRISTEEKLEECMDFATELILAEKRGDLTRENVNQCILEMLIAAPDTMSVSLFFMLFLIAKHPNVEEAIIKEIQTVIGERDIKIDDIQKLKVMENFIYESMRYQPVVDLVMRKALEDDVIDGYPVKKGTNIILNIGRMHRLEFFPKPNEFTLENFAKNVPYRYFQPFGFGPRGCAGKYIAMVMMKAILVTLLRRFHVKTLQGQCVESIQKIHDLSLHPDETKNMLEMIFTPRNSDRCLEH

Cytochrome P450 3A4 = Cytochrome P450 3A4 (Homo sapiens, UniProt P08684); experiment: Inhibition of human CYP3A4; format: ADME
Cytochrome P450 3A4, sequence (P08684 whole entry): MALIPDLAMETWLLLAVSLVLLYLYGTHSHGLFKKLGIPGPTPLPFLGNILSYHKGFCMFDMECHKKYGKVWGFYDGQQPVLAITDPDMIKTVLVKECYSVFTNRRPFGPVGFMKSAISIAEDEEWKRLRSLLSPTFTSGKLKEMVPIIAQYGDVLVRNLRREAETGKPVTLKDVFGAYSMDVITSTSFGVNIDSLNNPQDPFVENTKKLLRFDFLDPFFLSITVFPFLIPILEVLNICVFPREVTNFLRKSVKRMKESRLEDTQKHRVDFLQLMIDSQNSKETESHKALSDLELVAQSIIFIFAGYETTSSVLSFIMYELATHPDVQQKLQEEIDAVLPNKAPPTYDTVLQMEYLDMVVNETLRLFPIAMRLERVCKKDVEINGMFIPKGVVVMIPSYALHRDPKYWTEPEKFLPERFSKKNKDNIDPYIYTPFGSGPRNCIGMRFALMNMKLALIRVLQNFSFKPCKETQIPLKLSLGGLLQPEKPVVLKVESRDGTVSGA

[20] = Plasma clearance in rhesus monkey at 2 mg/kg administered through gavage by LC-MS/MS method; format: ADME, organism-based, Macaca mulatta; details: po

Compound: Cc1nnc2n1-c1ccc(-c3cncc([C@](C)(O)C(F)(F)F)c3)cc1CC2
- inhibition in vivo at 0.3 mg/kg (Rhesus monkey [1]): 71%
- IC50 [2]: 0.064 µM
- IC50 [3]: 4.4 µM
- Activity (Rhesus monkey [4]): inactive
- Cp(f) (Plasma [5]): 73 nM
- logD [6]: 1.2
- bioavailability [7]: 100%
- inhibition (Rhesus monkey [8]): Dose-dependent effect
- AUC (Rhesus monkey [9]): 16.26 µM·kg·h/mg
- half-life [10]: 1.2 h
- CLint scaled [11]: < 20 mL/min/kg
- PPB (Plasma [12]): 31%
- half-life [13]: 7.8 h
- bioavailability [14]: 87%
- inhibition in vivo at 0.1 mg/kg (Rhesus monkey [15]): 48%
- Fu (Plasma [16]): 31%
- Cp(f) (Plasma [17]): 279 nM
- Cp(f) (Plasma [18]): 19 nM
- AUC/dose (Rattus norvegicus): 1.88 µM·kg·h/mg
- Ratio IC50 (Homo sapiens): 69
- inhibition in vivo at 1 mg/kg (Rhesus monkey [19]): 98%
- IC50 (Aromatase): > 30 µM
- IC50 (Cytochrome P450 3A4): > 50 µM
- CL/F [20]: 3 mL/min/kg
